Test results as given in ChEMBL document CHEMBL1141699, “Design, synthesis, and antibacterial activities of novel 3,6-bicyclolide oximes: length optimization and zero carbon linker oximes” (2008).
Converted amounts (≈) assume the structure as drawn.

Assays:
Format in all cases: functional
Streptococcus pneumoniae [1] = experiment: Antibacterial activity against erythromycin-susceptible Streptococcus pneumoniae 49619 by broth-microdilution method
In short: (§1)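 MIC (µg/ml) by broth microdilution following CLSI standards.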

Streptococcus pyogenes [2] = experiment: Antibacterial activity against MLSB-resistant Streptococcus pyogenes 2912 expressing ermA by broth-microdilution method; in short: as §1
Moraxella catarrhalis = experiment: Antibacterial activity against Moraxella catarrhalis by broth-microdilution method
In short: (§2)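 MICs were determined by broth microdilution following CLSI standards and reported in µg/ml.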

Streptococcus pneumoniae [3] = experiment: Antibacterial activity against MLSB-resistant Streptococcus pneumoniae 700906 expressing erm by broth-microdilution method; in short: as §1
Staphylococcus aureus [4] = experiment: Antibacterial activity against MLSB-resistant Staphylococcus aureus 27660 expressing ermA by broth-microdilution method; in short: as §1
Haemophilus influenzae [5] = experiment: Antibacterial activity against ampicillin-susceptible Haemophilus influenzae by broth-microdilution method
Streptococcus pyogenes [6] = experiment: Antibacterial activity against erythromycin-susceptible Streptococcus pyogenes 19615 by broth-microdilution method; in short: as §2
Haemophilus influenzae [7] = experiment: Antibacterial activity against ampicillin-resistant Haemophilus influenzae 33929 expressing beta-lactamase by broth-microdilution method; in short: as §1
Staphylococcus aureus [8] = experiment: Antibacterial activity against methicillin-resistant Staphylococcus aureus 33591 by broth-microdilution method; in short: as §1
Staphylococcus aureus [9] = experiment: Antibacterial activity against erythromycin-susceptible Staphylococcus aureus 29213 by broth-microdilution method; conditions: ATCC29213; in short: as §1
Streptococcus pyogenes [10] = experiment: Antibacterial activity against efflux-resistant Streptococcus pyogenes 1323 expressing mefA by broth-microdilution method; in short: as §1
Streptococcus pneumoniae [11] = experiment: Antibacterial activity against efflux-resistant Streptococcus pneumoniae 7701 expressing mefA by broth-microdilution method; in short: as §1

Row | Structure (SMILES) | MIC (Streptococcus pneumoniae [1]) [µg/mL] | MIC (Streptococcus pyogenes [2]) [µg/mL] | MIC (Moraxella catarrhalis) [µg/mL] | MIC (Streptococcus pneumoniae [3]) [µg/mL] | MIC (Staphylococcus aureus [4]) [µg/mL] | MIC (Haemophilus influenzae [5]) [µg/mL] | MIC (Streptococcus pyogenes [6]) [µg/mL] | MIC (Haemophilus influenzae [7]) [µg/mL] | MIC (Staphylococcus aureus [8]) [µg/mL] | MIC (Staphylococcus aureus [9]) [µg/mL] | MIC (Streptococcus pyogenes [10]) [µg/mL] | MIC (Streptococcus pneumoniae [11]) [µg/mL]
1 | CC[C@H]1OC(=O)[C@H](C)[C@H]2OC/C(=N\OCCCc3ccccc3)CCO[C@](C)(C[C@@H](C)C(=O)[C@H](C)[C@H]3NC(=O)O[C@@]31C)[C@H](O[C@@H]1O[C@H](C)C[C@H](N(C)C)[C@H]1O)[C@H]2C | ≤ 0.06 | 8 (≈ 9.97 µM) | 0.125 (≈ 0.156 µM) | 4 (≈ 4.99 µM) | 0.125 (≈ 0.156 µM) | 2 (≈ 2.49 µM) | ≤ 0.06 | 2 (≈ 2.49 µM) | > 64 | 0.125 (≈ 0.156 µM) | – | –
2 | CC[C@H]1OC(=O)[C@H](C)[C@H]2OC/C(=N\Oc3cccc(-c4ccccc4)c3)CCO[C@](C)(C[C@@H](C)C(=O)[C@H](C)[C@H]3NC(=O)O[C@@]31C)[C@H](O[C@@H]1O[C@H](C)C[C@H](N(C)C)[C@H]1O)[C@H]2C | ≤ 0.06 | 4 (≈ 4.78 µM) | 0.125 (≈ 0.15 µM) | 2 (≈ 2.39 µM) | 0.125 (≈ 0.15 µM) | 4 (≈ 4.78 µM) | ≤ 0.06 | 4 (≈ 4.78 µM) | 4 (≈ 4.78 µM) | 0.125 (≈ 0.15 µM) | 0.125 (≈ 0.15 µM) | –
3 | CC[C@H]1OC(=O)[C@H](C)[C@H]2OC/C(=N\OCCCCCc3ccccc3)CCO[C@](C)(C[C@@H](C)C(=O)[C@H](C)[C@H]3NC(=O)O[C@@]31C)[C@H](O[C@@H]1O[C@H](C)C[C@H](N(C)C)[C@H]1O)[C@H]2C | ≤ 0.06 | 8 (≈ 9.64 µM) | 0.25 (≈ 0.301 µM) | 8 (≈ 9.64 µM) | 0.25 (≈ 0.301 µM) | 4 (≈ 4.82 µM) | ≤ 0.06 | 4 (≈ 4.82 µM) | > 64 | 0.25 (≈ 0.301 µM) | 0.125 (≈ 0.151 µM) | 0.125 (≈ 0.151 µM)
4 | CC[C@H]1OC(=O)[C@H](C)[C@H]2OC/C(=N\Oc3ccc4ccccc4c3)CCO[C@](C)(C[C@@H](C)C(=O)[C@H](C)[C@H]3NC(=O)O[C@@]31C)[C@H](O[C@@H]1O[C@H](C)C[C@H](N(C)C)[C@H]1O)[C@H]2C | ≤ 0.06 | 2 (≈ 2.47 µM) | 0.25 (≈ 0.309 µM) | 0.5 (≈ 0.617 µM) | 0.25 (≈ 0.309 µM) | 4 (≈ 4.94 µM) | ≤ 0.06 | 8 (≈ 9.88 µM) | 32 (≈ 39.5 µM) | 0.25 (≈ 0.309 µM) | 0.125 (≈ 0.154 µM) | 0.125 (≈ 0.154 µM)
5 | CC[C@H]1OC(=O)[C@H](C)[C@H]2OC/C(=N\OCCc3ccccc3)CCO[C@](C)(C[C@@H](C)C(=O)[C@H](C)[C@H]3NC(=O)O[C@@]31C)[C@H](O[C@@H]1O[C@H](C)C[C@H](N(C)C)[C@H]1O)[C@H]2C | ≤ 0.06 | 8 (≈ 10.2 µM) | ≤ 0.06 | 16 (≈ 20.3 µM) | 0.125 (≈ 0.159 µM) | 2 (≈ 2.54 µM) | ≤ 0.06 | 2 (≈ 2.54 µM) | > 64 | 0.125 (≈ 0.159 µM) | 0.125 (≈ 0.159 µM) | –
6 | CC[C@H]1OC(=O)[C@H](C)[C@H]2OC/C(=N\Oc3ccccc3)CCO[C@](C)(C[C@@H](C)C(=O)[C@H](C)[C@H]3NC(=O)O[C@@]31C)[C@H](O[C@@H]1O[C@H](C)C[C@H](N(C)C)[C@H]1O)[C@H]2C | ≤ 0.06 | 4 (≈ 5.26 µM) | ≤ 0.06 | 32 (≈ 42.1 µM) | ≤ 0.06 | 2 (≈ 2.63 µM) | ≤ 0.06 | 1 (≈ 1.32 µM) | > 64 | ≤ 0.06 | – | –
7 | CC[C@H]1OC(=O)[C@H](C)[C@H]2OC/C(=N\Oc3ccc(Cl)cc3)CCO[C@](C)(C[C@@H](C)C(=O)[C@H](C)[C@H]3NC(=O)O[C@@]31C)[C@H](O[C@@H]1O[C@H](C)C[C@H](N(C)C)[C@H]1O)[C@H]2C | ≤ 0.06 | 2 (≈ 2.52 µM) | ≤ 0.06 | 16 (≈ 20.1 µM) | ≤ 0.06 | 4 (≈ 5.04 µM) | ≤ 0.06 | 4 (≈ 5.04 µM) | > 64 | ≤ 0.06 | – | –
8 | CC[C@H]1OC(=O)[C@H](C)[C@H]2OC/C(=N\OCCCCc3ccccc3)CCO[C@](C)(C[C@@H](C)C(=O)[C@H](C)[C@H]3NC(=O)O[C@@]31C)[C@H](O[C@@H]1O[C@H](C)C[C@H](N(C)C)[C@H]1O)[C@H]2C | ≤ 0.06 | 16 (≈ 19.6 µM) | 0.25 (≈ 0.306 µM) | 4 (≈ 4.9 µM) | 0.25 (≈ 0.306 µM) | 8 (≈ 9.8 µM) | ≤ 0.06 | 4 (≈ 4.9 µM) | 64 (≈ 78.4 µM) | 0.25 (≈ 0.306 µM) | 0.25 (≈ 0.306 µM) | 0.125 (≈ 0.153 µM)
9 | CC[C@H]1OC(=O)[C@H](C)[C@H]2OC/C(=N\Oc3cccc(Cl)c3)CCO[C@](C)(C[C@@H](C)C(=O)[C@H](C)[C@H]3NC(=O)O[C@@]31C)[C@H](O[C@@H]1O[C@H](C)C[C@H](N(C)C)[C@H]1O)[C@H]2C | ≤ 0.06 | 1 (≈ 1.26 µM) | ≤ 0.06 | 8 (≈ 10.1 µM) | ≤ 0.06 | 2 (≈ 2.52 µM) | ≤ 0.06 | 2 (≈ 2.52 µM) | 32 (≈ 40.3 µM) | ≤ 0.06 | – | –
10 | CC[C@H]1OC(=O)[C@H](C)[C@H]2OC/C(=N\Oc3ccc(-c4ccccc4)cc3)CCO[C@](C)(C[C@@H](C)C(=O)[C@H](C)[C@H]3NC(=O)O[C@@]31C)[C@H](O[C@@H]1O[C@H](C)C[C@H](N(C)C)[C@H]1O)[C@H]2C | ≤ 0.06 | 2 (≈ 2.39 µM) | 1 (≈ 1.2 µM) | 0.25 (≈ 0.299 µM) | 0.5 (≈ 0.598 µM) | 8 (≈ 9.57 µM) | ≤ 0.06 | 8 (≈ 9.57 µM) | 16 (≈ 19.1 µM) | 0.5 (≈ 0.598 µM) | 0.25 (≈ 0.299 µM) | 0.125 (≈ 0.15 µM)
11 | CC[C@H]1OC(=O)[C@H](C)[C@H]2OC/C(=N\Oc3cccnc3)CCO[C@](C)(C[C@@H](C)C(=O)[C@H](C)[C@H]3NC(=O)O[C@@]31C)[C@H](O[C@@H]1O[C@H](C)C[C@H](N(C)C)[C@H]1O)[C@H]2C | 0.125 (≈ 0.164 µM) | 4 (≈ 5.26 µM) | ≤ 0.06 | 16 (≈ 21 µM) | 0.125 (≈ 0.164 µM) | 1 (≈ 1.31 µM) | ≤ 0.06 | 1 (≈ 1.31 µM) | > 64 | 0.125 (≈ 0.164 µM) | 0.25 (≈ 0.329 µM) | 0.125 (≈ 0.164 µM)
12 | CC[C@H]1OC(=O)[C@H](C)[C@@H](O[C@H]2C[C@@](C)(OC)[C@@H](O)[C@H](C)O2)[C@H](C)[C@@H](O[C@@H]2O[C@H](C)C[C@H](N(C)C)[C@H]2O)[C@](C)(O)C[C@@H](C)C(=O)[C@H](C)[C@@H](O)[C@]1(C)O [ERYTHROMYCIN] | ≤ 0.06 | > 64 | 0.13 (≈ 0.177 µM) | > 64 | > 64 | 4 (≈ 5.45 µM) | 0.015 (≈ 0.0204 µM) | 4 (≈ 5.45 µM) | > 64 | 0.5 (≈ 0.681 µM) | 16 (≈ 21.8 µM) | 4 (≈ 5.45 µM)
13 | CC[C@H]1OC(=O)[C@H](C)[C@H]2OC/C(=N\Oc3ccccc3Cl)CCO[C@](C)(C[C@@H](C)C(=O)[C@H](C)[C@H]3NC(=O)O[C@@]31C)[C@H](O[C@@H]1O[C@H](C)C[C@H](N(C)C)[C@H]1O)[C@H]2C | ≤ 0.06 | 4 (≈ 5.04 µM) | ≤ 0.06 | 32 (≈ 40.3 µM) | ≤ 0.06 | 2 (≈ 2.52 µM) | ≤ 0.06 | 2 (≈ 2.52 µM) | 64 (≈ 80.6 µM) | ≤ 0.06 | – | –
14 | CC[C@H]1OC(=O)[C@H](C)[C@H]2OC/C(=N/OCc3ccccc3)CCO[C@](C)(C[C@@H](C)C(=O)[C@H](C)[C@H]3NC(=O)O[C@@]31C)[C@H](O[C@@H]1O[C@H](C)C[C@H](N(C)C)[C@H]1O)[C@H]2C | ≤ 0.06 | 64 (≈ 82.7 µM) | 0.125 (≈ 0.162 µM) | > 64 | 0.5 (≈ 0.646 µM) | 8 (≈ 10.3 µM) | ≤ 0.06 | 16 (≈ 20.7 µM) | > 64 | 0.5 (≈ 0.646 µM) | 0.25 (≈ 0.323 µM) | 0.125 (≈ 0.162 µM)
15 | CC[C@H]1OC(=O)[C@H](C)[C@H]2OC/C(=N\OCc3ccccc3)CCO[C@](C)(C[C@@H](C)C(=O)[C@H](C)[C@H]3NC(=O)O[C@@]31C)[C@H](O[C@@H]1O[C@H](C)C[C@H](N(C)C)[C@H]1O)[C@H]2C | ≤ 0.06 | 4 (≈ 5.17 µM) | ≤ 0.06 | > 64 | ≤ 0.06 | 2 (≈ 2.58 µM) | ≤ 0.06 | 2 (≈ 2.58 µM) | > 64 | ≤ 0.06 | 0.125 (≈ 0.162 µM) | –
16 | CC[C@H]1OC(=O)[C@H](C)[C@H]2OC/C(=N\Oc3ccccc3-c3ccccc3)CCO[C@](C)(C[C@@H](C)C(=O)[C@H](C)[C@H]3NC(=O)O[C@@]31C)[C@H](O[C@@H]1O[C@H](C)C[C@H](N(C)C)[C@H]1O)[C@H]2C | ≤ 0.06 | 16 (≈ 19.1 µM) | 0.5 (≈ 0.598 µM) | 16 (≈ 19.1 µM) | 0.5 (≈ 0.598 µM) | 8 (≈ 9.57 µM) | ≤ 0.06 | 8 (≈ 9.57 µM) | 16 (≈ 19.1 µM) | 0.5 (≈ 0.598 µM) | 0.5 (≈ 0.598 µM) | 0.5 (≈ 0.598 µM)
